Assay results published in ChEMBL document CHEMBL1143838, “Candida albicans and Candida dubliniensis respond differently to echinocandin antifungal agents in vitro” (2007).
Converted amounts (≈) assume the structure as drawn. *1 amine or outer side, *2 acyl side, *3 side chain or, on linkers, in order; H or OH if unused. Where a SMILES comes first, the peptide text is derived from it. Bridges are numbered along the chain shown (N, C = ends). [ ]: non-standard residue; d: D form. The star is where a group is joined. hTyr(3S-OH,4S-OH,3'-OSO3H) = N[C@H](C(=O)O)[C@H](O)[C@@H](O)c1ccc(O)c(OS(=O)(=O)O)c1; Orn(4R-OH,5R-OH) = O=C([C@H](C[C@@H](O)[C@@H](O)N[*:3])N[*:1])[*:2]; Pro(3S-OH,4S-Me) = C[C@H]1CN[C@H](C(=O)O)[C@H]1O; X1 = CCCCCOc1ccc(-c2cc(-c3ccc(C(=O)*)cc3)no2)cc1; Gln(3R-OH) = NC(=O)C[C@@H](O)[C@H](N)C(=O)O; Hyp = O=C(O)[C@@H]1C[C@@H](O)CN1

Columns and labels:
Assay type in all cases: functional
Candida albicans [1] = test: Antifungal activity against Candida albicans T28 after 24 hrs by EUCAST test
Outline: (§1)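 EUCAST broth microdilution with aqueous doubling dilutions of drug. Inoculum grown overnight at 30°C in NGY, then added to MOPS-buffered RPMI 1640 with 2% glucose at an initial 10^5 yeasts/ml. Incubated 35°C for 24 h. MICs taken from triplicate spectrophotometric dose-response data as 50% and 80% growth-reduction endpoints.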

Candida albicans [2] = test: Antifungal activity against Candida albicans T32 after 24 hrs by CLSI M27-A test
Outline: (§2)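 CLSI M27-A broth microdilution with aqueous doubling dilutions of drug. Inoculum grown overnight at 30°C in NGY medium, then added to MOPS-buffered RPMI 1640 at an initial 10^3 yeasts/ml. Incubated 35°C for 24 h. MIC read visually as the lowest concentration giving a marked decrease in visible growth; paradoxical or trailing growth noted.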

Candida albicans [3] = test: Antifungal activity against Candida albicans NR2 after 24 hrs by EUCAST test; outline: as §1
Candida albicans [4] = test: Antifungal activity against Candida albicans SC5314 after 24 hrs by CLSI M27-A test; details: SC5314, 24 h; outline: as §2
Candida albicans [5] = test: Antifungal activity against Candida albicans SCS67023C after 24 hrs by CLSI M27-A test; outline: as §2
Candida albicans [6] = test: Antifungal activity against Candida albicans SCS67023C after 24 hrs by EUCAST test; outline: as §1
Candida albicans [7] = test: Antifungal activity against Candida albicans AM2003/0083 after 24 hrs by CLSI M27-A test; outline: as §2
Candida albicans [8] = test: Antifungal activity against Candida albicans B06-341 after 24 hrs by CLSI M27-A test; outline: as §2
Candida albicans [9] = test: Antifungal activity against Candida albicans HK04M102095 after 24 hrs by CLSI M27-A test; outline: as §2
Candida albicans [10] = test: Antifungal activity against Candida albicans JIMS146204 after 24 hrs by CLSI M27-A test; outline: as §2
Candida albicans [11] = test: Antifungal activity against Candida albicans NCPF6525 after 24 hrs by CLSI M27-A test; outline: as §2
Candida albicans [12] = test: Antifungal activity against Candida albicans NR3 after 24 hrs by EUCAST test; outline: as §1
Candida albicans [13] = test: Antifungal activity against Candida albicans CAI4RI after 24 hrs by CLSI M27-A test; outline: as §2
Candida albicans [14] = test: Antifungal activity against Candida albicans CAI4RI after 24 hrs by EUCAST test; outline: as §1
Candida albicans [15] = test: Antifungal activity against Candida albicans T25 after 24 hrs by CLSI M27-A test; outline: as §2
Candida albicans [16] = test: Antifungal activity against Candida albicans T26 after 24 hrs by CLSI M27-A test; outline: as §2
Candida albicans [17] = test: Antifungal activity against Candida albicans T26 after 24 hrs by EUCAST test; outline: as §1
Candida albicans [18] = test: Antifungal activity against Candida albicans Y109 after 24 hrs by EUCAST test; outline: as §1
Candida dubliniensis [19] = test: Antifungal activity against Candida dubliniensis 910Aa after 24 hrs by EUCAST test; outline: as §1
Candida dubliniensis [20] = test: Antifungal activity against Candida dubliniensis AMCC after 24 hrs by EUCAST test; outline: as §1
Candida dubliniensis [21] = test: Antifungal activity against Candida dubliniensis Leic875 after 24 hrs by EUCAST test
Outline: (§3)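 Yeasts were grown overnight at 30°C in NGY, then inoculated at 10^5 yeasts/ml initial concentration into MOPS-buffered RPMI 1640 with 2% glucose containing aqueous doubling dilutions of drug. Plates were held at 35°C for 24 h. MICs came from triplicate spectrophotometric dose-response data at 50% and 80% growth-reduction endpoints. Trailing meant a >100-fold gap between these endpoints; paradoxical meant regrowth ≥5% above the curve minimum.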

Candida dubliniensis [22] = test: Antifungal activity against Candida dubliniensis Leic952 after 24 hrs by CLSI M27-A test
Outline: (§4)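 Broth microdilution with echinocandins as aqueous doubling dilutions. Yeasts were grown overnight at 30°C in NGY and seeded at 10^3 yeasts/ml initial concentration in MOPS-buffered RPMI 1640, then incubated at 35°C for 24 h. The MIC was read visually as the lowest concentration giving a marked decrease in visible growth; paradoxical or trailing growth was noted.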

Candida dubliniensis [23] = test: Antifungal activity against Candida dubliniensis SCS17154969-1 after 24 hrs by CLSI M27-A test; outline: as §4
Candida dubliniensis [24] = test: Antifungal activity against Candida dubliniensis SCS17154969-1 after 24 hrs by EUCAST test; outline: as §3
Candida dubliniensis [25] = test: Antifungal activity against Candida dubliniensis SCS59662 after 24 hrs by EUCAST test; outline: as §3
Candida dubliniensis [26] = test: Antifungal activity against Candida dubliniensis FS after 24 hrs by CLSI M27-A test; outline: as §4
Candida dubliniensis [27] = test: Antifungal activity against Candida dubliniensis IK after 24 hrs by CLSI M27-A test; outline: as §4
Candida dubliniensis [28] = test: Antifungal activity against Candida dubliniensis IK after 24 hrs by EUCAST test; outline: as §3
Candida dubliniensis [29] = test: Antifungal activity against Candida dubliniensis J930936 after 24 hrs by CLSI M27-A test; outline: as §4
Candida dubliniensis [30] = test: Antifungal activity against Candida dubliniensis J930936 after 24 hrs by EUCAST test; outline: as §3
Candida dubliniensis [31] = test: Antifungal activity against Candida dubliniensis J931021 after 24 hrs by CLSI M27-A test; outline: as §4
Candida dubliniensis [32] = test: Antifungal activity against Candida dubliniensis SCSBB417709 after 24 hrs by CLSI M27-A test; outline: as §4
Candida dubliniensis [33] = test: Antifungal activity against Candida dubliniensis SCSBB417709 after 24 hrs by EUCAST test; outline: as §3
Candida dubliniensis [34] = test: Antifungal activity against Candida dubliniensis ST after 24 hrs by CLSI M27-A test; outline: as §4
Candida dubliniensis [35] = test: Antifungal activity against Candida dubliniensis ST after 24 hrs by EUCAST test; outline: as §3
Candida parapsilosis = test: Antifungal activity against Candida parapsilosis ATCC 22019 after 24 hrs by CLSI M27-A test; details: Lodderomyces parapsilosis, ATCC 22019, 24 h; outline: as §4
Candida dubliniensis [36] = test: Antifungal activity against Candida dubliniensis 90/033 after 24 hrs by CLSI M27-A test; outline: as §2

Compound	MIC50 (Candida albicans [1]) [µg/mL]	MIC50 (Candida albicans [2]) [µg/mL]	MIC50 (Candida albicans [3]) [µg/mL]	MIC50 (Candida albicans [4]) [µg/mL]	MIC50 (Candida albicans [5]) [µg/mL]	MIC50 (Candida albicans [6]) [µg/mL]	MIC50 (Candida albicans [7]) [µg/mL]	MIC50 (Candida albicans [8]) [µg/mL]	MIC50 (Candida albicans [9]) [µg/mL]	MIC50 (Candida albicans [10]) [µg/mL]	MIC50 (Candida albicans [11]) [µg/mL]	MIC50 (Candida albicans [12]) [µg/mL]	MIC50 (Candida albicans [13]) [µg/mL]	MIC50 (Candida albicans [14]) [µg/mL]	MIC50 (Candida albicans [15]) [µg/mL]	MIC50 (Candida albicans [16]) [µg/mL]	MIC50 (Candida albicans [17]) [µg/mL]	MIC50 (Candida albicans [18]) [µg/mL]	MIC50 (Candida dubliniensis [19]) [µg/mL]	MIC50 (Candida dubliniensis [20]) [µg/mL]	also measured
CC[C@H](C)C[C@H](C)CCCCCCCCC(=O)N[C@H]1C[C@@H](O)[C@@H](NCCN)NC(=O)[C@@H]2[C@@H](O)CCN2C(=O)[C@H]([C@H](O)CCN)NC(=O)[C@H]([C@H](O)[C@@H](O)c2ccc(O)cc2)NC(=O)[C@@H]2C[C@@H](O)CN2C(=O)[C@H]([C@@H](C)O)NC1=O [CASPOFUNGIN]	0.13 (≈ 0.119 µM)	0.25 (≈ 0.229 µM)	4 (≈ 3.66 µM)	0.5 (≈ 0.457 µM)	0.5 (≈ 0.457 µM)	0.25 (≈ 0.229 µM)	0.5 (≈ 0.457 µM)	0.13 (≈ 0.119 µM)	0.5 (≈ 0.457 µM)	0.5 (≈ 0.457 µM)	0.13 (≈ 0.119 µM)	4 (≈ 3.66 µM)	4 (≈ 3.66 µM)	4 (≈ 3.66 µM)	8 (≈ 7.32 µM)	8 (≈ 7.32 µM)	16 (≈ 14.6 µM)	2 (≈ 1.83 µM)	0.25 (≈ 0.229 µM)	0.25 (≈ 0.229 µM)	MIC50 (Candida dubliniensis [21]): 0.25 µg/mL (≈ 0.229 µM); MIC50 (Candida dubliniensis [22]): 0.5 µg/mL (≈ 0.457 µM); MIC50 (Candida dubliniensis [23]): 0.5 µg/mL (≈ 0.457 µM); MIC50 (Candida dubliniensis [24]): 0.5 µg/mL (≈ 0.457 µM); MIC50 (Candida dubliniensis [25]): 0.5 µg/mL (≈ 0.457 µM); MIC50 (Candida dubliniensis [26]): 0.5 µg/mL (≈ 0.457 µM); MIC50 (Candida dubliniensis [27]): 0.5 µg/mL (≈ 0.457 µM); MIC50 (Candida dubliniensis [28]): 0.25 µg/mL (≈ 0.229 µM); MIC50 (Candida dubliniensis [29]): 0.5 µg/mL (≈ 0.457 µM); MIC50 (Candida dubliniensis [30]): 0.25 µg/mL (≈ 0.229 µM); MIC50 (Candida dubliniensis [31]): 0.5 µg/mL (≈ 0.457 µM); MIC50 (Candida dubliniensis [32]): 0.5 µg/mL (≈ 0.457 µM); MIC50 (Candida dubliniensis [33]): 0.25 µg/mL (≈ 0.229 µM); MIC50 (Candida dubliniensis [34]): 0.5 µg/mL (≈ 0.457 µM); MIC50 (Candida dubliniensis [35]): 0.5 µg/mL (≈ 0.457 µM); MIC50 (Candida parapsilosis): 1 µg/mL (≈ 0.915 µM)
CCCCCOc1ccc(-c2cc(-c3ccc(C(=O)N[C@H]4C[C@@H](O)[C@@H](O)NC(=O)[C@@H]5[C@@H](O)[C@@H](C)CN5C(=O)[C@H]([C@H](O)CC(N)=O)NC(=O)[C@H]([C@H](O)[C@@H](O)c5ccc(O)c(OS(=O)(=O)O)c5)NC(=O)[C@@H]5C[C@@H](O)CN5C(=O)[C@H]([C@@H](C)O)NC4=O)cc3)no2)cc1 [MICAFUNGIN] (X1-[Orn(4R-OH,5R-OH)]T[Hyp][hTyr(3S-OH,4S-OH,3'-OSO3H)][Gln(3R-OH)][Pro(3S-OH,4S-Me)]; lactam 1-C)	≤ 0.032	≤ 0.032	0.5 (≈ 0.394 µM)	≤ 0.032	≤ 0.032	≤ 0.032	≤ 0.032	≤ 0.032	≤ 0.032	≤ 0.032	≤ 0.032	2 (≈ 1.57 µM)	0.25 (≈ 0.197 µM)	0.5 (≈ 0.394 µM)	1 (≈ 0.787 µM)	1 (≈ 0.787 µM)	1 (≈ 0.787 µM)	0.25 (≈ 0.197 µM)	≤ 0.032	≤ 0.032	MIC50 (Candida dubliniensis [36]): ≤ 0.032 µg/mL; MIC50 (Candida dubliniensis [21]): ≤ 0.032 µg/mL; MIC50 (Candida dubliniensis [22]): ≤ 0.032 µg/mL; MIC50 (Candida dubliniensis [23]): ≤ 0.032 µg/mL; MIC50 (Candida dubliniensis [24]): 0.063 µg/mL (≈ 0.0496 µM); MIC50 (Candida dubliniensis [25]): ≤ 0.032 µg/mL; MIC50 (Candida dubliniensis [26]): ≤ 0.032 µg/mL; MIC50 (Candida dubliniensis [27]): ≤ 0.032 µg/mL; MIC50 (Candida dubliniensis [28]): ≤ 0.032 µg/mL; MIC50 (Candida dubliniensis [29]): ≤ 0.032 µg/mL; MIC50 (Candida dubliniensis [30]): ≤ 0.032 µg/mL; MIC50 (Candida dubliniensis [31]): ≤ 0.032 µg/mL; MIC50 (Candida dubliniensis [32]): ≤ 0.032 µg/mL; MIC50 (Candida dubliniensis [33]): ≤ 0.032 µg/mL; MIC50 (Candida dubliniensis [34]): ≤ 0.032 µg/mL; MIC50 (Candida dubliniensis [35]): 0.063 µg/mL (≈ 0.0496 µM); MIC50 (Candida parapsilosis): 0.25 µg/mL (≈ 0.197 µM)
